Changes are numbered by the printed parent chain. Values joined by “and” are separate entries in the source; they are usually repeats but may differ in a detail not shown here. Equal entries are not always repeated.
Assays:
PP2A = PP2A (Homo sapiens, UniProt P67775); assay: Cadmium inhibition assay of PP2A; assay type: biochemical; settings: pNPP, pH 8.0, 25°C
Method in brief: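 Commercial PP2A assayed on pNPP in 0.05 M Tris/0.05 M Bis-Tris/0.1 M acetate at pH 8.0 and 25°C; EDTA (0.5 M, pH 10.0) stop; p-nitrophenol at 405 nm.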

PPM1A [1] = target: T1, PPM1A (Homo sapiens, UniProt P35813); assay: Dephosphorylation of pp-ERK2 protein by PPM1A in vitro; assay type: biochemical; settings: 1.5 μM Cd^2+, 1 mM Mn^2+, pH 8.0, 37°C, wild-type PPM1A
T1 sequence (P35813 1-382): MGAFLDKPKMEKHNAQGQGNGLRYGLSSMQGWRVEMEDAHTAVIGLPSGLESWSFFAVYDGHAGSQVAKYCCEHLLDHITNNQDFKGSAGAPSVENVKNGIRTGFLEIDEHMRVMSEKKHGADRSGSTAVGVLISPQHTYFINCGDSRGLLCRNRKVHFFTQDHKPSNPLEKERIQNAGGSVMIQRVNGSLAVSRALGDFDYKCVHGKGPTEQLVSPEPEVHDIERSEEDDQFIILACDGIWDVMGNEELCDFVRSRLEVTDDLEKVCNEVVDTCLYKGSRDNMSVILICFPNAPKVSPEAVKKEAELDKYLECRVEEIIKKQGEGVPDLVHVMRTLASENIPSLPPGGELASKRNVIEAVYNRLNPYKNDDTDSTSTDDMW
Method in brief: (§1)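 Recombinant doubly phosphorylated ERK2 as substrate in 0.05 M Tris/0.05 M Bis-Tris/0.1 M acetate, pH 8.0, 37°C, 1 mM Mn2+, with or without 1.5 µM Cd2+; reactions started by adding phosphatase, stopped by boiling in SDS buffer (100°C, 10 min); phospho-ERK (pT/pY) by Western blot; triplicate, mean ± standard error.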

PPM1A [2] = target: T1, PPM1A; assay: PPM1A-catalyzed hydrolysis of pp-ERK and pp-P38 phospho-peptides; assay type: biochemical; settings: pp-ERK and pp-P38 phospho-peptide substrates
PPM1G [3] = target: T2, PPM1G (Homo sapiens, UniProt O15355); assay: PPM1G-catalyzed pNPP hydrolysis, metal ion activation and inhibition; assay type: biochemical; settings: PPM1G wild type, Mn^2+ as variable substrate, pH 8.0, 25°C
T2 sequence (O15355 1-546): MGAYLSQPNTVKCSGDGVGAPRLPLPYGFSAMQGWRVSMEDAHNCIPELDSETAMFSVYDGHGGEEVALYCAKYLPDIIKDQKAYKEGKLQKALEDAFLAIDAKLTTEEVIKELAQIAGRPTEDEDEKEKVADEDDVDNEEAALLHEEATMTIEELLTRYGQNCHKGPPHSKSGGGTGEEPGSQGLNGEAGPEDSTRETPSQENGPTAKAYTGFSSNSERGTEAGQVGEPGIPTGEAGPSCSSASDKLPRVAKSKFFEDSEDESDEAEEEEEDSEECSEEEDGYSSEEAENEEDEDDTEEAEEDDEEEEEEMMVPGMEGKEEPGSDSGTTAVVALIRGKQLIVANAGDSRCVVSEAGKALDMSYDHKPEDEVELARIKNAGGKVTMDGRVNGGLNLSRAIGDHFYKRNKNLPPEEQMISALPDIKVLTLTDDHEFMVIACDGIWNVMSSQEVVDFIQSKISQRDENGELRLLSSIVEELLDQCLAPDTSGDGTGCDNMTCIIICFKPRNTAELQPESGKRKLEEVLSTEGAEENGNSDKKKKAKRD
Method in brief: (§2)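 Recombinant N-terminal His-tagged human wild-type enzyme in pNPP buffer (0.05 M Tris/0.05 M Bis-Tris/0.1 M acetate), pH 8.0, 25°C. Metal activation: Mn2+ varied 1 to 100 mM with saturating pNPP (10-40 mM), EDTA stop, 405 nm, Michaelis-Menten fit. Inhibition: pNPP fixed at 20 mM, Mn2+ varied, Cd2+ at 0, 0.25, 0.5 and 1.0 µM; double-reciprocal analysis.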

[4] = target: T3, striatum-enriched phosphatase (STEP) (Homo sapiens, UniProt P54829); assay: Dephosphorylation of pp-ERK2 protein by STEP in vitro; assay type: biochemical; settings: 1.5 μM Cd^2+, pH 8.0, 37°C
T3 sequence (P54829 1-565): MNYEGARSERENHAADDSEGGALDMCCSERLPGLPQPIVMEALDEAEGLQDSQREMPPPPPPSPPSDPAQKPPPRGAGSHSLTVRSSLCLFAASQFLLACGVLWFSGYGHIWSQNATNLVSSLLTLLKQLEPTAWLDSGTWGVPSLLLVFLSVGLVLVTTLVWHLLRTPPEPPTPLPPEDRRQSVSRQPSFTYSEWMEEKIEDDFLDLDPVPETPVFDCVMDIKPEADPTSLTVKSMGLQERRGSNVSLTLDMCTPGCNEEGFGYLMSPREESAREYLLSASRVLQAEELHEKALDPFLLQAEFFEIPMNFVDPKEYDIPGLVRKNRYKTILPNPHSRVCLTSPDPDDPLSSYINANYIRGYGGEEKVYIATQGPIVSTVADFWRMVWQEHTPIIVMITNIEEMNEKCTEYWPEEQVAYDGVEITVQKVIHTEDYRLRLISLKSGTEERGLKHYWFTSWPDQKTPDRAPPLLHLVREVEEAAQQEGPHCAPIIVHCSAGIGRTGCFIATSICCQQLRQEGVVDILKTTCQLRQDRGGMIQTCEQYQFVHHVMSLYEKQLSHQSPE

HEK293 cells = assay: Cell cycle assay in PPM1A-overexpressing HEK293 cells; assay type: cell-based, human; settings: HEK293, PPM1A overexpression, 1.5 μM Cd^2+, 24 h
Method in brief: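 HEK293 transfected with Flag-PPM1A, serum-starved 12 h (36 h post-transfection), given 1.5 µM CdCl2 for 24 h with cycling restarted by 10% FBS medium. Cells fixed in 75% ethanol at 4°C overnight, resuspended in PBS with 0.1% NaN3, stained with propidium iodide (50 µg/ml); DNA content by flow cytometry, G2/M percentage; ≥3 repeats.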

PC12 cells = assay: Apoptosis assay in PC12 cells; assay type: cell-based; settings: 1.5 or 2.5 μM Cd^2+, 24 h
PPM1A D282A = target: T4, PPM1A D282A (Homo sapiens, UniProt P35813, D282A); assay: Dephosphorylation of pp-ERK2 protein by PPM1A D282A in vitro; assay type: biochemical; settings: 1.5 μM Cd^2+
T4 sequence (P35813 1-382 D282A): T1 sequence (P35813 1-382) with D282A
Method in brief: as §1

[5] = test system: PPM1A D239K-regulated P38 and JNK-1 phosphorylation in HEK293 cells; assay type: cell-based, human; settings: HEK293, PPM1A D239K overexpression, 1.5 μM Cd^2+
Method in brief: (§3)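 Transfected HEK293 (Flag-tagged wild-type PPM1A, D239K mutant, or control vector) starved 12 h at 36 h post-transfection, then exposed to 1.5 µM CdCl2 or none for 6 h before sorbitol (0.4 M, 20 min, 37°C). Phospho-P38 and phospho-JNK by immunoblotting of cleared lysates (equal protein, BCA); data from ≥3 experiments.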

PPM1A D239K = target: T5, PPM1A D239K (Homo sapiens, UniProt P35813, D239K); assay: Dephosphorylation of pp-ERK2 protein by PPM1A D239K in vitro; assay type: biochemical; settings: 1.5 μM Cd^2+
T5 sequence (P35813 1-382 D239K): T1 sequence (P35813 1-382) with D239K
Method in brief: as §1

PPM1G [6] = target: T2, PPM1G; assay: Dephosphorylation of pp-ERK2 protein by PPM1G in vitro; assay type: biochemical; settings: 1.5 μM Cd^2+, 1 mM Mn^2+, pH 8.0, 37°C
Method in brief: as §1

[7] = test system: PC12 cells overexpressing PPM1A D239K; assay: Apoptosis assay in PC12 cells overexpressing PPM1A D239K; assay type: cell-based; settings: overexpression of Cd^2+ insensitive mutant D239K; 1.5 and 2.5 μM, 24 h
PPM1A [8] = target: T1, PPM1A; assay: PPM1A-catalyzed pNPP hydrolysis, metal ion activation and inhibition; assay type: biochemical; settings: PPM1A wild type, Mn^2+ as variable substrate, pH 8.0, 25°C
Method in brief: as §2

PHLPP2 catalytic domain = target: T6, PHLPP2 catalytic domain (Homo sapiens, UniProt Q6ZVD8); assay: Cadmium inhibition assay of PHLPP2 catalytic domain; assay type: biochemical; settings: pNPP, pH 8.0, 25°C
T6 sequence (Q6ZVD8 784-1033): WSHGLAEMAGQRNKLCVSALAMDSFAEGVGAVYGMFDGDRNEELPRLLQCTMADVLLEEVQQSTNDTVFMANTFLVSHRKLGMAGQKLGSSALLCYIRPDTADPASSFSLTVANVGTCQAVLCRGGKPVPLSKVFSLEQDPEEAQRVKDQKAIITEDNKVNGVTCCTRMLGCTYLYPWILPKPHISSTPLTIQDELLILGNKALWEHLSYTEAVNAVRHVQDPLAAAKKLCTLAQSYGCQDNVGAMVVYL
Method in brief: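 His-tagged human PHLPP2 catalytic domain (residues 784-1033) expressed from pET-30a; pNPP hydrolysis in 0.05 M Tris, 0.05 M Bis-Tris, 0.1 M acetate, pH 8.0, 25°C, stopped with 0.5 M EDTA pH 10.0; p-nitrophenol at 405 nm.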

[9] = test system: PPM1A-regulated P38 and JNK-1 phosphorylation in HEK293 cells; assay type: cell-based, human; settings: HEK293, PPM1A overexpression, 1.5 μM CdCl2 6 h, sorbitol 0.4 M 20 min
Method in brief: as §3

PPM1G [10] = target: T2, PPM1G; assay: PPM1G-catalyzed hydrolysis of pp-ERK and pp-P38 phospho-peptides; assay type: biochemical; settings: pp-ERK and pp-P38 phospho-peptide substrates
[11] = test system: PPM1A-regulated ERK phosphorylation in HEK293 cells; assay: EGF-stimulated ERK phosphorylation in PPM1A-overexpressing HEK293 cells; assay type: cell-based, human; settings: HEK293, PPM1A overexpression, 1.5 μM Cd^2+, EGF 5 ng/ml 5 min
Method in brief: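 HEK293 in DMEM (25 mM glucose, 10% FBS, penicillin/streptomycin), 37°C, 5% CO2, transiently transfected with Flag-tagged phosphatase or control vector. 36 h post-transfection, serum-starved 12 h, 1.5 µM CdCl2 or none for 6 h, then EGF 5 ng/ml, 5 min, 37°C. Lysates immunoblotted for phospho-ERK or phospho-AKT Ser473; actin loading control; ≥3 experiments.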

Sequence of PP2A (P67775 whole entry): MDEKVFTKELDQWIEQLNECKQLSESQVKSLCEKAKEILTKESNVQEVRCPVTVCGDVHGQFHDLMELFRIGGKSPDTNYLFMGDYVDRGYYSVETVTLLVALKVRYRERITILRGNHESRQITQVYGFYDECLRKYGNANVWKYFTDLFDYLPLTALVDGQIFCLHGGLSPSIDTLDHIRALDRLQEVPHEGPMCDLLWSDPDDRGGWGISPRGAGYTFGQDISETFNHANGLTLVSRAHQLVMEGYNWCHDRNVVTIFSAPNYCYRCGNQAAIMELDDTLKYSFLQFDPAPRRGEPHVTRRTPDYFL
Sequence of PP2A (P30153 2-589 partner limits assumed): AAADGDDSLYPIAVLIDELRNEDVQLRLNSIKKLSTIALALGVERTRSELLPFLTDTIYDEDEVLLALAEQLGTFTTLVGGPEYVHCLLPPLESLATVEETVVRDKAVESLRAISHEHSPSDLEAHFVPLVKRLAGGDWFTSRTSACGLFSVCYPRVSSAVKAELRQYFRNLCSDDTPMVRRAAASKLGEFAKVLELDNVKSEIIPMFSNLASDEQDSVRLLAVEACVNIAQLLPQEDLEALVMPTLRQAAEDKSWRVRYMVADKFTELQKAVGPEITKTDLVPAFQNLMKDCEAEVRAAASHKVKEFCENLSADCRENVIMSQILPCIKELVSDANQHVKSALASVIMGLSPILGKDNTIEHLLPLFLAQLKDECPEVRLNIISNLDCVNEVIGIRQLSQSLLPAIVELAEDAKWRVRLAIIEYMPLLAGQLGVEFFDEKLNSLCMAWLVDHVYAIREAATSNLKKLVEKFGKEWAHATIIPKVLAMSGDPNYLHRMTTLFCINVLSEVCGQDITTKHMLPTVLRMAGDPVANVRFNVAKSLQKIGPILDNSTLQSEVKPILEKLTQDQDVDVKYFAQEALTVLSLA

Structure (SMILES): [Cd+2] [Cd^2+, cadmium]
- IC50 (PP2A): 130 µM
- effect on dephosphorylation of phospho-ERK (PPM1A [1]): substantially blocked
- IC50 (PPM1A [2]): low micromolar range
- Ki (PPM1G [3]): < 1 µM and ~1 µM
- effect on dephosphorylation of phospho-ERK [4]: no effect
- effect on PPM1A-induced increase in proportion of cells in G2/M (HEK293 cells): greatly reversed
- PC12 cell apoptosis (PC12 cells): induced
- effect on dephosphorylation of phospho-ERK (PPM1A D282A): minimally affected
- effect on D239K block of sorbitol-induced P38 and JNK-1 phosphorylation [5]: much weaker effects
- effect on dephosphorylation of phospho-ERK (PPM1A D239K): minimally affected
- effect on dephosphorylation of phospho-ERK (PPM1G [6]): substantially blocked
- PC12 cell apoptosis [7]: did not promote
- Ki (PPM1A [8]): < 1 µM and ~1 µM
- IC50 (PHLPP2 catalytic domain): 3000 µM
- effect on PPM1A block of sorbitol-induced P38 and JNK-1 phosphorylation [9]: drastically reversed
- IC50 (PPM1G [10]): low micromolar range
- effect on PPM1A reduction of EGF-induced ERK phosphorylation [11]: reversed
